From ChEMBL document CHEMBL6078650, “A Phenotypic High-Throughput Screen Identifies Small Molecule Modulators of Endogenous RGS10 in BV-2 Cells” (J Med Chem, 2024)
The source made the active and inactive calls. The rule behind the calls is not given here.

Assays:
[1] = (§1) Reversal of LPS-induced RGS10 silencing in mouse single close BV-2 cells assessed as RGS10 protein level by measuring LPS response measured after 24 hrs by Nano-Glo HiBit Lytic detection assay; assay type: functional; set-up: concentration or dose not given beside the values
Summary of the method: (§2)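 HiBiT-knock-in BV-2 single clone exposed to LPS at 10 ng/mL final for 24 h at 37 °C in phenol red-free assay medium; RGS10-HiBiT measured by Nano-Glo HiBiT lytic detection (LgBiT 1:100, substrate 1:50), luminescence read after 15 min at room temperature.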

[2] = Reversal of IFNgamma-induced RGS10 silencing in mouse single close BV-2 cells assessed as IFN response measured after 24 hrs by Nano-Glo HiBit Lytic detection assay relative to control; assay type: functional; set-up: concentration or dose not given beside the values
Summary of the method: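 HiBiT-tagged BV-2-RGS10 clone treated with compound at 20 μM plus IFNγ 10 ng/mL for 24 h at 37 °C; viability by GF-AFC fluorescence, then HiBiT lytic luminescence; signal normalized RLU/RFU, expressed as % of IFNγ-alone signal; four independent experiments in triplicate, one-way ANOVA with Dunnett's test.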

[3] = Induction of RGS10 expression in mouse single close BV-2 cells assessed as RGS10 protein level by measuring luminescence signal measured after 24 hrs by Nano-Glo HiBit Lytic detection assay; assay type: functional; set-up: concentration or dose not given beside the values
Summary of the method: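 BV-2-RGS10-HiBiT single-clone cells (CRISPR HiBiT tag at RGS10 C-terminus) in phenol red-free DMEM, 10% ultralow IgG FBS; IFNγ 10 ng/mL final plus compound 1–100 μM, 24 h, 37 °C. GF-AFC viability fluorescence (390/505) read first, then Nano-Glo HiBiT lytic luminescence (LgBiT 1:100, substrate 1:50); RLU/RFU expressed as % of IFNγ alone; 4 independent experiments in triplicate.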

BV-2 [4] = test: Reversal of IFNgamma-induced inflammatory gene expression in mouse single close BV-2 cells assessed as reversal of COX-2 expression at 20 uM measured after 24 hrs by qRT-PCR analysis; assay type: functional, cell-based
Summary of the method: (§3)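 BV-2 cells treated 24 h with IFNγ 10 ng/mL with or without compound at 20 μM; iNOS, COX-2 and TNFα mRNA measured by one-step qRT-PCR (100 ng RNA template, 0.4 μM primers, 40 cycles), Cq read each cycle.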

[5] = Reversal of IFNgamma-induced RGS10 silencing in mouse single close BV-2 cells assessed as RGS10 protein level by measuring luminescence signal measured after 24 hrs by Nano-Glo HiBit Lytic detection assay; conditions: BV-2, 24 h
BV-2 [6] = test: Reversal of IFNgamma-induced inflammatory gene expression in mouse single close BV-2 cells assessed as reversal of TNFalpha expression at 20 uM measured after 24 hrs by qRT-PCR analysis; assay type: functional, cell-based; summary of the method: as §3
BV-2 [7] = test: Reversal of IFNgamma-induced inflammatory gene expression in mouse single close BV-2 cells assessed as reversal of iNOS expression at 20 uM measured after 24 hrs by qRT-PCR analysis; assay type: functional, cell-based; summary of the method: as §3
BV-2 [8] = test: Reversal of IFNgamma-induced RGS10 silencing in mouse single close BV-2 cells assessed as suppression of RGS10 protein level at 20 uM measured after 24 hrs by Western blot analysis; assay type: functional, cell-based
Summary of the method: (§4)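 Parental BV-2 cells, IFNγ 10 ng/mL with compound 20 μM for 24 h or 48 h; lysates in Tris/NaCl/Triton/SDS buffer with protease inhibitors, equal protein on 12% SDS-PAGE, goat anti-RGS10 (1:1,000) with β-actin or GAPDH loading control, infrared secondary detection; four independent experiments in duplicate.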

BV-2 [9] = test: as §1; assay type: functional; set-up: concentration or dose not given beside the values; summary of the method: as §2
BV-2 [10] = test: Reversal of IFNgamma-induced RGS10 silencing in mouse single close BV-2 cells assessed as suppression of RGS10 protein level at 20 uM measured after 48 hrs by Western blot analysis; assay type: functional, cell-based; summary of the method: as §4
BV-2 [11] = test: Reversal of IFNgamma-induced RGS10 silencing in mouse single close BV-2 cells assessed as increase in of RGS10 mRNA level measured after 24 hrs by qRT-PCR analysis; assay type: functional, cell-based; conditions: dose 0.5-20 µM
Summary of the method: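 Parental BV-2 cells given IFNγ 10 ng/mL for 24 h with compound 0.5–20 μM; RGS10 mRNA by one-step qRT-PCR (100 ng RNA, 0.4 μM primers; RT 55 °C 10 min, 40 cycles 95 °C/60 °C), Cq values with melt curve.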

Row | Compound | Activity [1] [%] | Activity [2] [%] | Activity [3] [%] | Activity (BV-2 [4]) | EC50 [5] [µM] | Activity (BV-2 [6]) | Activity (BV-2 [7]) | Activity (BV-2 [8]) | Activity (BV-2 [9]) | Activity (BV-2 [10]) | Activity (BV-2 [11])
1 | Cc1cc(C)cc(Nc2nc(C)cc(=O)n2CC(=O)Nc2cccc(C#N)c2)c1 | 105.8 | 102.4 | 116.1 |  |  |  |  |  |  |  | 
2 | CCOc1ccc(-c2nc(C3CC(=O)N(c4ccc(C)cc4)C3)no2)cc1 (centres undefined) | 104.7 | 97.4 | 85.6 |  |  |  |  |  |  |  | 
3 | O=C(Nc1ccc(F)cc1)c1cc2n(n1)CC(c1ccc3c(c1)OCO3)OC2 (centres undefined) | 105.3 | 123.2 | 113.8 |  |  |  |  |  |  |  | 
4 | COCCOC1CCN(C(=O)Nc2ccc(C(=O)OC)cc2)CC1 | 121.7 | 106.7 | 101.2 |  |  |  |  |  |  |  | 
5 | CC1=NS(=O)(=O)N(C)C=C1C(=O)OCc1nc(-c2cccc(F)c2)no1 | 90.3 | 94.3 | 78.9 |  |  |  |  |  |  |  | 
6 | Cc1cc(C)c2c(=O)cc(CN(Cc3ccccc3)Cc3ccco3)[nH]c2c1 | 92.8 | 230.6 | 98.5 | Active | 13.8 | inactive | Active | inactive |  |  | 
7 | Cc1cccc(-n2c(=O)c3c(cc(C)n3C)n(CC(=O)Nc3ccc(C(F)(F)F)cc3)c2=O)c1 | 113.8 | 145.1 | 95.9 |  |  |  |  |  |  |  | 
8 | COc1cccc(CNC(=O)c2ccc3c(Cl)c4c(nc3c2)CCCC4)c1 | 97.4 | 141.3 | 104.6 |  |  |  |  |  |  |  | 
9 | Cc1oc(-c2ccc(Cl)cc2)nc1CN1CCCC(C(=O)N2CCN(C(=O)c3ccco3)CC2)C1 (centres undefined) | 116.9 | 172.8 | 101.8 |  | 78.8 | inactive | Active | inactive |  |  | 
10 | Cc1ccc(-n2c(=O)c3c(cc(C)n3C)n(CC(=O)Nc3ccc(Br)cc3F)c2=O)cc1 |  | 90.1 | 156.8 |  |  |  |  |  | inactive |  | 
11 | O=C(CN1C(=O)NC(c2ccc(Cl)cc2)C2=C1COC2=O)Nc1cc(F)cc(F)c1 (centres undefined) | 80.4 | 186.7 | 56.8 |  | 31.2 | inactive | Active | inactive |  |  | 
12 | CCNc1ncnc2sc3c(c12)CCN(Cc1ccncc1)C3 | 89.5 | 94 | 97.1 |  |  |  |  |  |  |  | 
13 | O=C(CN1C(=O)NC(c2ccc(Cl)cc2)C2=C1COC2=O)Nc1ccc(F)c(F)c1 (centres undefined) | 84.1 | 171.6 | 69.6 |  | 23.5 | inactive | Active | inactive |  |  | 
14 | CCc1cc(-c2csc(S(=O)(=O)Nc3ccc(C)cc3Br)c2)on1 | 104.1 | 206.2 | 76.8 | Active | 33.6 | inactive | Active | inactive |  | Active | Dose-dependent-effect; Significant Reversal Achieved At > 5 Um
15 | COc1ccc(C2NC(=O)N(CC(=O)N3CCCCCC3)C3=C2C(=O)OC3)cc1 (centres undefined) | 87.4 | 102.4 | 104.8 |  |  |  |  |  |  |  | 
